From ChEMBL document CHEMBL1122182, “Structure-activity studies on the C-terminal amide of substance P” (1982)
Where a SMILES comes first, the peptide text is derived from it. [ ]: non-standard residue; d: D form. The star is where a group is joined. Nle = CCCC[C@H](N)C(=O)O; NEt2 = CCN(CC)*; X1 = CN(C)N*; NHNH2 = NN*

Key:
Assay type in all cases: functional
Cavia porcellus [1] = organism: Cavia porcellus; experiment: In vitro relative affinity was measured in guinea pig ileum
Outline: (§1)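 Contraction of isolated guinea pig ileum. Peptide solutions were prepared and used the same day, then discarded. Responses were expressed as pD2, intrinsic activity (αE) and relative affinity.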

Rattus norvegicus = experiment: In vivo relative blood pressure potency was measured in rat
Cavia porcellus [2] = organism: Cavia porcellus; experiment: In vitro intrinsic activity was measured in guinea pig ileum; outline: as §1
Cavia porcellus [3] = organism: Cavia porcellus; experiment: In vitro (pD2) the negative log of the dose which causes half-maximal contraction was measured in guinea pig ileum; outline: as §1

## CSCC[C@H](NC(=O)[C@H](CC(C)C)NC(=O)CNC(=O)[C@H](Cc1ccccc1)NC(=O)[C@H](Cc1ccccc1)NC(=O)[C@H](CCC(N)=O)NC(=O)[C@@H](N)CCC(N)=O)C(=O)N(C)C (H-QQFFGLM-NMe2)
Cavia porcellus [1]
  RA: <0.01%
Rattus norvegicus
  RBP: 0.2%

## CNC(=O)[C@H](CCSC)NC(=O)[C@H](CC(C)C)NC(=O)CNC(=O)[C@H](Cc1ccccc1)NC(=O)[C@H](Cc1ccccc1)NC(=O)[C@H](CCC(N)=O)NC(=O)[C@@H](N)CCC(N)=O (H-QQFFGLM-NHMe)
Cavia porcellus [1]
  RA: 1%
Cavia porcellus [2]
  Activity: 0.85
Rattus norvegicus
  RBP: 5%
Cavia porcellus [3]
  pD2: 6.77

## COC(=O)[C@H](CCSC)NC(=O)[C@H](CC(C)C)NC(=O)CNC(=O)[C@H](Cc1ccccc1)NC(=O)[C@H](Cc1ccccc1)NC(=O)[C@H](CCC(N)=O)NC(=O)[C@@H](N)CCC(N)=O (H-QQFFGLM-OMe)
Cavia porcellus [1]
  RA: 3.37%
Cavia porcellus [2]
  Activity: 1
Rattus norvegicus
  RBP: 1%
Cavia porcellus [3]
  pD2: 7.3

## CSCC[C@H](NC(=O)[C@H](CC(C)C)NC(=O)CNC(=O)[C@H](Cc1ccccc1)NC(=O)[C@H](Cc1ccccc1)NC(=O)[C@H](CCC(N)=O)NC(=O)[C@@H](N)CCC(N)=O)C(=O)NN (H-QQFFGLM-NHNH2)
Cavia porcellus [1]
  RA: 1%
Cavia porcellus [2]
  Activity: 1
Rattus norvegicus
  RBP: 0.4%
Cavia porcellus [3]
  pD2: 6.8

## CCCC[C@H](NC(=O)[C@H](CC(C)C)NC(=O)CNC(=O)[C@H](Cc1ccccc1)NC(=O)[C@H](Cc1ccccc1)NC(=O)[C@H](CCC(N)=O)NC(=O)[C@@H](N)CCC(N)=O)C(=O)N(CC)CC (H-QQFFGL[Nle]-NEt2)
Cavia porcellus [1]
  RA: 1.3%
Cavia porcellus [2]
  Activity: 1
Rattus norvegicus
  RBP: 0.2%
Cavia porcellus [3]
  pD2: 6.03

## CCCC[C@H](NC(=O)[C@H](CC(C)C)NC(=O)CNC(=O)[C@H](Cc1ccccc1)NC(=O)[C@H](Cc1ccccc1)NC(=O)[C@H](CCC(N)=O)NC(=O)[C@@H](N)CCC(N)=O)C(N)=O (H-QQFFGL[Nle]-NH2)
Cavia porcellus [2]
  Activity: 1
Cavia porcellus [3]
  pD2: 7.93

## CSCC[C@H](NC(=O)[C@H](CC(C)C)NC(=O)CNC(=O)[C@H](Cc1ccccc1)NC(=O)[C@H](Cc1ccccc1)NC(=O)[C@H](CCC(N)=O)NC(=O)[C@@H](N)CCC(N)=O)C(=O)NN(C)C (H-QQFFGLM-X1)
Cavia porcellus [1]
  RA: 0.53%
Rattus norvegicus
  RBP: <0.05%
Cavia porcellus [3]
  pD2: 6.6

## CCCC[C@H](NC(=O)[C@H](CC(C)C)NC(=O)CNC(=O)[C@H](Cc1ccccc1)NC(=O)[C@H](Cc1ccccc1)NC(=O)[C@H](CCC(N)=O)NC(=O)[C@@H](N)CCC(N)=O)C(=O)O (H-QQFFGL[Nle]-OH)
Cavia porcellus [1]
  RA: 2.6%
Cavia porcellus [2]
  Activity: 1
Rattus norvegicus
  RBP: 1.5%
Cavia porcellus [3]
  pD2: 6.34

## CCCC[C@H](NC(=O)[C@H](CC(C)C)NC(=O)CNC(=O)[C@H](Cc1ccccc1)NC(=O)[C@H](Cc1ccccc1)NC(=O)[C@H](CCC(N)=O)NC(=O)[C@@H](N)CCC(N)=O)C(=O)OC (H-QQFFGL[Nle]-OMe)
Cavia porcellus [1]
  RA: 3.5%
Cavia porcellus [2]
  Activity: 1
Rattus norvegicus
  RBP: 1.5%
Cavia porcellus [3]
  pD2: 6.47

## CSCC[C@H](NC(=O)[C@H](CC(C)C)NC(=O)CNC(=O)[C@H](Cc1ccccc1)NC(=O)[C@H](Cc1ccccc1)NC(=O)[C@H](CCC(N)=O)NC(=O)[C@@H](N)CCC(N)=O)C(N)=O (H-QQFFGLM-NH2)
Cavia porcellus [1]
  RA: 100%
Cavia porcellus [2]
  Activity: 1
Rattus norvegicus
  RBP: 100%
Cavia porcellus [3]
  pD2: 8.77

## CCCC[C@H](NC(=O)[C@H](CC(C)C)NC(=O)CNC(=O)[C@H](Cc1ccccc1)NC(=O)[C@H](Cc1ccccc1)NC(=O)[C@H](CCC(N)=O)NC(=O)[C@@H](N)CCC(N)=O)C(=O)NN (H-QQFFGL[Nle]-NHNH2)
Cavia porcellus [1]
  RA: 5%
Cavia porcellus [2]
  Activity: 1
Rattus norvegicus
  RBP: 5.2%
Cavia porcellus [3]
  pD2: 6.63
